Test results from ChEMBL document CHEMBL3044571, “Identification of novel inhibitors of 1-aminocyclopropane-1-carboxylic acid synthase by chemical screening in Arabidopsis thaliana” (J Biol Chem, 2010).
pIC50, pKi: −log10 of the molar value. The source made the active and inactive calls. The calls are words filed in the database; no cut-off is given here.

Legend:
[1] = system: Arabidopsis thaliana; assay: Inhibition of ethylene biosynthesis in Arabidopsis thaliana eto1-4 expressing 5 x EBS::LUC assessed as decrease ethylene level at 10 uM 3 days after germination in dark relative to aminoethoxyvinylglycine; format: functional; conditions: 72 h
[2] = system: Arabidopsis thaliana; assay: Inhibition of triple response phenotype in Arabidopsis thaliana seedlings expressing eto1-4 mutant by measuring hypocotyl elongation at 10 uM 3 days after germination in dark; format: functional; conditions: 72 h
[3] = system: Arabidopsis thaliana; assay: Inhibition of triple response phenotype in Arabidopsis thaliana seedlings expressing eto1-4 mutant by measuring hypocotyl elongation up to 50 uM 3 days after germination in dark; format: functional, organism-based
[4] = system: Arabidopsis thaliana; assay: Inhibition of triple response phenotype in Arabidopsis thaliana seedlings expressing ctr1-1 mutant by measuring hypocotyl elongation up to 50 uM 3 days after germination in dark; format: functional, organism-based
[5] = system: Arabidopsis thaliana; assay: Inhibition of triple response phenotype in Arabidopsis thaliana seedlings expressing 35S::EIN3 by measuring hypocotyl elongation up to 50 uM 3 days after germination in dark; format: functional, organism-based
[6] = system: Arabidopsis thaliana; assay: Inhibition of triple response phenotype in Arabidopsis thaliana seedlings expressing 35S::EIN3 by measuring hypocotyl elongation at 10 uM 3 days after germination in dark; format: functional, organism-based
[7] = system: Arabidopsis thaliana; assay: Inhibition of ethylene biosynthesis in Arabidopsis thaliana eto1-4 expressing 5 x EBS::LUC assessed as decrease ethylene level at 10 uM 3 days after germination in dark; format: functional, organism-based
[8] = molecular target: T1, 1-aminocyclopropane-1-carboxylate synthase 5 (Arabidopsis thaliana, UniProt Q37001); assay: Inhibition of Arabidopsis thaliana recombinant ACS5 expressed in Escherichia coli (BL21) assessed as oxidation of ACC to ethylene preincubated for 30 min measured after 10 min by gas chromatography
T1 sequence (Q37001 whole entry): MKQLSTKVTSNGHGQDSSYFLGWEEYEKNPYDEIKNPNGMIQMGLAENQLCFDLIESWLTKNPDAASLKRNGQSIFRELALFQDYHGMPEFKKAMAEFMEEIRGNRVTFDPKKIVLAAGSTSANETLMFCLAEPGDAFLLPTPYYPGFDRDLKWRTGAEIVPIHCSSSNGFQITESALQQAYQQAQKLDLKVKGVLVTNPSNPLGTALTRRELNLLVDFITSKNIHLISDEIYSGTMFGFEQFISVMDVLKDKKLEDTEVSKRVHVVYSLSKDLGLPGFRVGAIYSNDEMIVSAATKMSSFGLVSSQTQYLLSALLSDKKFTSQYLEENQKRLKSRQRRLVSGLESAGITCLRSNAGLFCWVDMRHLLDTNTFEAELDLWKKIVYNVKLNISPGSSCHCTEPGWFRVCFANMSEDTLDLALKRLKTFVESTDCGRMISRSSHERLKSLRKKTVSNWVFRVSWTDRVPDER
Summary of the method: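 His-tagged recombinant ACS5 expressed in E. coli (IPTG induction, 16°C, 18 h) and purified on a HisTrap column. Enzyme (1 μg) in 2 ml buffer A (pH 8.0) with 10 μM PLP and 250 μM SAM, plus graded compound or DMSO, for 30 min at 25°C. Stopped with HgCl2 and NaOH:bleach, which oxidize ACC to ethylene, quantified by GC against an ACC standard curve. Duplicate, repeated ≥3 times.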

[9] = system: Arabidopsis thaliana; assay: Inhibition of triple response phenotype in Arabidopsis thaliana seedlings expressing ctr1-1 mutant by measuring hypocotyl elongation at 10 uM 3 days after germination in dark; format: functional, organism-based
[10] = system: Arabidopsis thaliana; assay: Inhibition of triple response phenotype in Arabidopsis thaliana seedlings expressing eto2-1 mutant by measuring hypocotyl elongation at 10 to 30 uM 3 days after germination in dark; format: functional, organism-based
[11] = system: Arabidopsis thaliana; assay: Inhibition of triple response phenotype in Arabidopsis thaliana seedlings expressing eto1-4 mutant and 5 x EBS::LUC by measuring hypocotyl elongation at 0.1 to 1 uM 3 days after germination in dark; format: functional, organism-based
Summary of the method: (§1)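 Etiolated eto1-4 seedlings grown 3 days in the dark at 22°C on 0.5xMS agar containing graded compound, STS or AVG, with DMSO control. Seeds bleach-sterilized and stratified 3–4 days at 4°C beforehand. Hypocotyl length measured from stereomicroscope images; means of n ≥30 seedlings.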

[12] = system: Arabidopsis thaliana; assay: Inhibition of triple response phenotype in Arabidopsis thaliana seedlings expressing eto1-4 mutant and 5 x EBS::LUC by measuring hypocotyl elongation at >5 uM 3 days after germination in dark; format: functional, organism-based; summary of the method: as §1
[13] = molecular target: T1, 1-aminocyclopropane-1-carboxylate synthase 5; assay: Uncompetitive inhibition of Arabidopsis thaliana recombinant ACS5 expressed in Escherichia coli (BL21) assessed as oxidation of ACC to ethylene by Lineweaver-Burk plot analysis
[14] = system: Arabidopsis thaliana; assay: Inhibition of triple response phenotype in Arabidopsis thaliana seedlings expressing eto1-4 mutant and 5 x EBS::LUC by measuring hypocotyl elongation at 1 to 5 uM 3 days after germination in dark; format: functional, organism-based; summary of the method: as §1

How did the inhibition at 10 µM [1] turn out when `CC1(C)CC(=O)c2cnc(NCc3ccccc3)nc2C1` was run?
The inhibition at 10 µM was 45%.

How did the inhibition at 10 µM [2] turn out when `CCCCNc1ncc2c(n1)CC(c1ccccc1)CC2=O` (centres undefined) was run?
The inhibition at 10 µM was 43%.

And the inhibition at 10 µM [1]?
The inhibition at 10 µM was 92%.

`CCCCc1nc(N)nc2c1C(=O)CC(C)(C)C2` was tested. Which inhibition at 10 µM [1] did it give?
The inhibition at 10 µM was 22%.

For `CC1(C)CC(=O)c2cnc(NC3CCCC3)nc2C1`, which inhibition [3] is on record?
Its inhibition is “Active”.

What about the inhibition [4] of the same compound?
Its inhibition is “inactive”.

And the inhibition [5]?
The inhibition was “inactive”.

And the inhibition at 10 µM [2]?
Its inhibition at 10 µM is 55%.

And the inhibition [6]?
Its inhibition is “inactive”.

And the inhibition [7]?
The inhibition was “Active”.

What about the inhibition at 10 µM [1] of the same compound?
Its inhibition at 10 µM is 87%.

And the pIC50 [8]?
The pIC50 was 5.10.

What about the inhibition [9] of the same compound?
The inhibition was “inactive”.

What about the inhibition [10] of the same compound?
Its inhibition is “Active”.

`COc1ccc(C2CC(=O)c3cnc(Nc4ccccc4)nc3C2)cc1` (centres undefined) was tested. Which inhibition [3] did it give?
The inhibition was “Active”.

And the inhibition [11]?
The inhibition was “Active”.

What about the inhibition [4] of the same compound?
Its inhibition is “inactive”.

And the inhibition [5]?
Its inhibition is “inactive”.

What about the inhibition [12] of the same compound?
The inhibition was “Active”.

And the inhibition at 10 µM [2]?
The inhibition at 10 µM was 77%.

What about the inhibition [6] of the same compound?
The inhibition was “inactive”.

And the inhibition [7]?
Its inhibition is “Active”.

What about the inhibition at 10 µM [1] of the same compound?
The inhibition at 10 µM was 93%.

And the pKi [13]?
Its pKi is 7.64.

And the inhibition [9]?
The inhibition was “inactive”.

And the inhibition [10]?
Its inhibition is “Active”.

With `CC1CC(=O)c2cnc(NCc3ccccc3)nc2C1` (centres undefined) as the compound, how does the inhibition at 10 µM [1] read?
The inhibition at 10 µM was 54%.

`Cc1nc(Nc2ccccc2)nc2c1C(=O)CC(C)(C)C2` was tested. Which inhibition at 10 µM [1] did it give?
Its inhibition at 10 µM is 67%.

Which inhibition at 10 µM [1] does the source give for `CC1(C)CC(=O)c2cnc(NCc3ccc(F)cc3)nc2C1` here?
The inhibition at 10 µM was 69%.

With `CC1(C)CC(=O)c2cnc(Nc3ccc(F)cc3)nc2C1` as the compound, how does the inhibition at 10 µM [1] read?
Its inhibition at 10 µM is 36%.

What does the source list for `Cc1ccc(C2CC(=O)c3cnc(NC4CCCC4)nc3C2)cc1` (centres undefined)?
inhibition [3]: Active; inhibition [11]: Active; inhibition [4]: inactive; inhibition [5]: inactive; inhibition [12]: Active; inhibition at 10 µM [2]: 66%; inhibition [6]: inactive; inhibition [7]: Active; inhibition at 10 µM [1]: 87%; inhibition [9]: inactive; inhibition [10]: Active

What does the source list for `CC1(C)CC(=O)c2cnc(Nc3ccccc3)nc2C1`?
inhibition at 10 µM [2]: 29%; inhibition at 10 µM [1]: 77%

With `O=S(O)(O)=S` [SILVER THIOSULFATE] as the compound, how does the inhibition at 10 µM ([2]; tested as the Ag salt or complex) read?
Its inhibition at 10 µM is 84%.

`NCCO/C=C/C(N)C(=O)O` (centres undefined) [AMINOETHOXYVINYLGLYCINE] was tested. Which inhibition at 10 µM [2] did it give?
The inhibition at 10 µM was 100%.

And the inhibition [14]?
The inhibition was “Active”.

And the pKi [13]?
The pKi was 7.82.

And the pIC50 [8]?
Its pIC50 is 6.15.

What about the inhibition [10] of the same compound?
Its inhibition is “Active”.

`Cc1nc(Nc2ccc(F)cc2)nc2c1C(=O)CC(C)(C)C2` was tested. Which inhibition at 10 µM [1] did it give?
Its inhibition at 10 µM is 9%.

Which inhibition at 10 µM [2] does the source give for `O=C1CC(c2ccccc2Cl)Cc2nc(NC3CCCC3)ncc21` (centres undefined) here?
Its inhibition at 10 µM is 54%.

And the inhibition at 10 µM [1]?
The inhibition at 10 µM was 91%.

How did the inhibition at 10 µM [2] turn out when `CC1CC(=O)c2cnc(Nc3ccccc3)nc2C1` (centres undefined) was run?
Its inhibition at 10 µM is 28%.

What about the inhibition at 10 µM [1] of the same compound?
The inhibition at 10 µM was 82%.
